Compound activity (PubChem)
Most compounds without a hit are left out; they make up all but 2.2% or so of the library.
NR2E3 ag-1 = agonists of human nuclear receptor NR2E3; actives 0.12% (n = 320,000); inhibition of corepressor binding, % at 4.78 µM; GST-NR2E3/biotin-RetCOR TR-FRET, 1536-well; Q9Y5X4;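 active = percent inhibition above the cutoff of mean plus 3 SD of all tested compounds, set per screening campaign, cut at about 20% in these data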;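 note: 0% = DMSO wells and 100% = biotin wells as full block of FRET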
Target sequence (Q9Y5X4 whole entry, looked up): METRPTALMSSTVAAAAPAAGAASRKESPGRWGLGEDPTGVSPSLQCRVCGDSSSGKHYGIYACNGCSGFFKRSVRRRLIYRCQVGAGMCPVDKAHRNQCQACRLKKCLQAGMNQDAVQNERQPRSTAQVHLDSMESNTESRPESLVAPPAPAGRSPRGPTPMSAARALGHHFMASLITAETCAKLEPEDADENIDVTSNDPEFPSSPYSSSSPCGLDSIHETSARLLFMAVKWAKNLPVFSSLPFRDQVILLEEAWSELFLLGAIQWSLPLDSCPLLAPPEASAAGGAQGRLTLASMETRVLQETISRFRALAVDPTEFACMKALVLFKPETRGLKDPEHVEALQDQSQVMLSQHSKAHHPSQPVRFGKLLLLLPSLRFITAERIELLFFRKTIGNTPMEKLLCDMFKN
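System: GST-tagged NR2E3 plus biotinylated RetCOR corepressor; Buffer or medium: pH 7.5 Tris-based buffer; Probe or stimulus: RetCOR corepressor, biotinylated, 7 nM; Doses: compound at 4.8 µM, single dose; Schedule: 5 h incubation at 4 °C; Technique: time-resolved FRET; Evaluation: percent inhibition of TR-FRET ratio; Replication: one well per compound, singlicate testing.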
miR-122 sensor = inhibitors of miR-122 in Huh7 cells; Huh7 miR-122 Renilla luciferase sensor, 48 h; neutral wells = 0, positive control = 100; activation (reporter increase), % at 12.5 µM; actives 0.3% (n = 340,000); AID 602342;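 active = mean replicate activation score at least 90 and every replicate individually at or above 90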;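 note: higher luciferase means less miR-122 activity so hits act as miR-122 inhibitors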
NR2E3 ag-2 = activates human NR2E3 receptor; AID 602229; actives 0.35% (n = 360,000); inhibition of corepressor binding, % at 3.98 µM; Q9Y5X4; CHO-S Gal4-NCOR/VP16-NR2E3 two-hybrid, luciferase;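 active = inhibition above the mean of all tested compounds plus 3 SD, cut at about 70% in these data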;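 note: 0% = DMSO with NR2E3 transfected cells and 100% = cells lacking NR2E3 construct; higher means lower luciferase signal from less NR2E3 corepressor binding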
Jurkat NFkB inh = inhibitors of the PMA/ionomycin-induced NF-kB reporter in Jurkat cells; PMA/ionomycin-induced NF-kB luciferase reporter, luminescence; inhibition, % at 4 µM; actives 0.53% (n = 330,000); AID 435003; in the data active = inhibition above about 50%
FGF22 binding = binders of recombinant human FGF22 by thermal shift; activity (Tm shift, normalised), % at 9.99 µM; Q9HCT0; actives 1.5% (n = 340,000); SYPRO orange fluorescence; percent of sucrose octasulfate shift, DMSO zero;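 active = mean Tm shift, scaled 0 neutral to 100 positive control, at about 1.3% or above, every replicate too, limit read from the data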
697 NFkB inh = lowers PMA/ionomycin-induced NF-kB signal in 697 B cells; 697 B-cell NF-kB luciferase reporter, 16 h; actives 0.33% (n = 330,000); inhibition, % at 4 µM; in the data active = inhibition above about 35%
Starred values were filed as active, the others as inactive; nt = not tested or not shown; [ ] = remark or other dose.

SMILES | NR2E3 ag-1 | miR-122 sensor | NR2E3 ag-2 | Jurkat NFkB inh | FGF22 binding | 697 NFkB inh
O=c1[nH][nH]c(-c2ccccc2)c1C=Nc1ccccc1 | -2 | -6 | 3 | 2 | nt | 13
CCOC=C1C(=O)N(C(C)=O)c2cc(OC)c(OC)cc21 | nt | -5 | -14 | nt | 43* | nt
CNC[C@H]1OCCCC[C@H](C)Oc2ccc(N(C)C)cc2C(=O)N([C@H](C)CO)C[C@H]1C | nt | -5[16.7 µM] | nt | nt | 1 | nt
COc1cccc(-n2c(SCC(N)=O)nc3ccccc3c2=O)c1 | -3 | nt | -28 | 3 | 0 | 0
COc1ccc(CN=C2NN=C(c3cccc(OC)c3)CS2)cc1 | -1 | nt | -40 | -33 | 43* | -12
CC(C)NC(=O)Nc1ccc2c(c1)C(=O)N([C@@H](C)CO)C[C@@H](C)[C@H](CN(C)S(=O)(=O)c1ccc(Cl)cc1)O2 | nt | 1[16.7 µM] | nt | nt | 0 | nt
Cc1sc(NC(=O)CCCC(=O)O)c(C(N)=O)c1-c1ccccc1 | 0 | nt | -19 | 7 | 43* | 33
CC1=C(C(=O)OC(C)C)C(c2ccc(N(C)C)cc2)C2=C(CC(C)(C)CC2=O)N1 (configuration not stated) | 1 | 150* | -40 | 0 | nt | 6
O=C(NCc1ccco1)C1CC(c2c(Cl)cccc2Cl)=NO1 (configuration not stated) | 0 | -3 | -3 | 10 | 0 | 1
CCOc1ccccc1N1CC(C(=O)Nc2c(C)n(C)n(-c3ccccc3)c2=O)CC1=O (configuration not stated) | 0 | nt | -11 | 8 | 43* | 13
C/C=C/c1ccc2c(c1)O[C@H](CN(C)Cc1cccnc1)[C@@H](C)CN([C@H](C)CO)S2(=O)=O | nt | 30[16.7 µM] | nt | nt | 0 | nt
O=C(N[C@H]1C=C[C@H](CC(=O)N2CCc3ccccc3C2)O[C@H]1CO)C1CC1 | nt | nt | nt | nt | 0 | nt
O=C(CCS(=O)(=O)Cc1ccccc1)NCCc1ccccc1 | 5 | nt | 4 | 3 | 43* | 13
CCOC(=O)c1cc(C#N)c(SCC(=O)O)[nH]c1=O | 0 | nt | -4 | 3 | 45* | 14
CCN(CC(=O)Nc1ccc2c(c1)OCCO2)C(=O)/C=C/c1ccccc1 | -2 | nt | -49 | -2 | 0 | 10
C[C@@H]1CN([C@@H](C)CO)C(=O)c2cc(C3=CCCC3)cnc2O[C@@H]1CN(C)C(=O)c1cccnc1 | nt | 69[16.7 µM] | nt | nt | 0 | nt
CCCCCc1ccc(OCCCC[n+]2ccccc2)c(CCCCC)c1 | -1 | -12 | -5 | 45 | nt | 13
O=[N+]([O-])c1ccc(F)cc1OCc1nc(-c2cccs2)no1 | nt | nt | -40 | nt | 0 | nt
CC(C)(C)c1ccccc1OCCCCCn1ccnc1 | 2 | nt | -1 | -13 | 44* | -16
CCC(=O)Nc1ccc(N/C(N)=N/c2nc(C)cc(C)n2)cc1 | 2 | nt | 20 | -2 | 0 | 1
CCNC(=O)OCc1cn(-c2ccccc2)nn1 | -2 | nt | -18 | -2 | 44* | -6
COc1ccc(Cl)cc1S(=O)(=O)N1CCCC1=O | -2 | nt | -22 | 0 | 43* | 8
O=C(CNC(=O)C1CC1)Nc1ccc(F)c(F)c1F | nt | 1 | -23 | -3 | 43* | 17
Oc1nc(-c2ccc(Br)cc2)n2ccncc12 | -5 | 9 | -3 | 15 | 43* | 3
O=C(NCCNC(=O)c1ccc(-c2cc(Cl)ccc2Cl)o1)c1cnccn1 | nt | 0 | 1 | nt | 44* | nt
O=C(COc1cccc2c1CCN(Cc1ccccc1)C2=O)N1CCCCC1 | 1 | nt | -4 | 14 | 43* | -3
O=c1[nH][nH]c(-c2ccccc2)c1C=Nc1ccc(C(F)(F)F)cc1 | 1 | 9 | 9 | -12 | 44* | -20
COc1ccc(NC(=O)Nc2ccc3c(c2)C(=O)N([C@@H](C)CO)C[C@H](C)[C@H](CN(C)S(=O)(=O)c2cccs2)OCCCC[C@@H](C)O3)cc1 | nt | -4[16.7 µM] | nt | nt | 1 | nt
COc1ccc([C@H]2CC(=O)C=C(c3ccc4c(c3)OCO4)C2)cc1OC | -3 | nt | -2 | -13 | 4.0* | -9
CC(C)(c1ccc(O)c([N+](=O)[O-])c1)c1ccc(O)c([N+](=O)[O-])c1 | nt | -13 | 23 | nt | 0 | nt
